# How the values were obtained:
# [1] = Cytotoxicity against mouse RAW264.7 cells at 50 uM after 72 hrs by MTT assay; assay type: cell-based; conditions: read-out: INH
# Outline: (§1)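 RAW 264.7 macrophages exposed to compound for 72 h. Viability read as MTT conversion to formazan with a non-radioactive cell proliferation kit, reported as percentage growth inhibition.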
# [2] = target: T1, Enoyl-[acyl-carrier-protein] reductase [NADH] (Mycobacterium tuberculosis, UniProt P9WGR1); experiment: Inhibition of Mycobacterium tuberculosis recombinant His6-tagged InhA expressed in Escherichia coli BL21(DE3) using 2-trans-decenoyl-CoA as substrate incubated for 2 hrs prior to substrate addition by spectrophotometry
# T1 sequence (P9WGR1 whole entry): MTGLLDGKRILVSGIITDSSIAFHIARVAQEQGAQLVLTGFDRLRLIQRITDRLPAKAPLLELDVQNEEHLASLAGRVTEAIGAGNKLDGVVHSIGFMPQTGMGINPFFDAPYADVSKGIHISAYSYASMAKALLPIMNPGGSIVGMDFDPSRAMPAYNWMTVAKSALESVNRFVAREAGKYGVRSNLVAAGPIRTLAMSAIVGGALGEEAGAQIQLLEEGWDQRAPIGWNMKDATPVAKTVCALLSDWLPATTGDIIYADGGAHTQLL
# [3] = target: T2, Enoyl-[acyl-carrier-protein] reductase [NADH] (Mycobacterium tuberculosis) (UniProt P9WGR1); experiment: Inhibition of Mycobacterium tuberculosis recombinant His6-tagged InhA expressed in Escherichia coli BL21(DE3) using 2-trans-decenoyl-CoA as substrate at 10 uM incubated for 2 hrs prior to substrate addition by spectrophotometry
# T2 sequence (whole entry): T1 sequence (P9WGR1 whole entry)
# Outline: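 His6-InhA expressed in E. coli BL21(DE3) with 0.1 mM IPTG at 18 °C and purified on Ni-NTA. 70 nM enzyme pre-incubated 2 h with inhibitor at 10 µM in 30 mM PIPES, 150 mM NaCl, pH 6.8, 0.5% DMSO, 25 °C. Reaction started with DD-CoA plus NADH and followed at 340 nm. Initial velocity compared with a no-ligand control; triplicate.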
# [4] = test system: Mycobacterium tuberculosis; experiment: Antimicrobial activity against Mycobacterium tuberculosis H37Rv ATCC 27294 after 28 days by two-fold agar dilution method in presence of verapamil; assay type: functional; conditions: H37Rv ATCC 27294, 672 h
# Outline: (§2)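 Two-fold serial dilutions in Middlebrook 7H11 agar with OADC supplement, final 50 to 0.78 µg/mL. Inoculum from fresh 7H11/OADC slants, adjusted to 1 mg/mL wet weight in 0.05% Tween 80 saline and diluted 10^-2 (~10^7 cfu/mL), spotted onto drug-containing agar tubes. Incubated at 37 °C; MIC is the lowest concentration inhibiting growth, read at 28 days.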
# [5] = test system: Mycobacterium tuberculosis; experiment: Antimicrobial activity against Mycobacterium tuberculosis H37Rv ATCC 27294 after 28 days by two-fold agar dilution method; assay type: functional; conditions: H37Rv ATCC 27294, 672 h; outline: as §2
# [6] = test system: Mycobacterium tuberculosis; experiment: Antimicrobial activity against Mycobacterium tuberculosis H37Rv ATCC 27294 after 28 days by two-fold agar dilution method in presence of piperine; assay type: functional; conditions: H37Rv ATCC 27294, 672 h; outline: as §2
# [7] = Cytotoxicity against mouse RAW264.7 cells at 100 uM after 72 hrs by MTT assay; assay type: cell-based; conditions: read-out: INH; outline: as §1
SMILES,"cytotoxicity at 72 h, 50 µM [1]",IC50 [2],inhibition [3],MIC [4],MIC [5],MIC [6],"cytotoxicity at 72 h, 100 µM [7]"
O=C(Cn1c(=O)oc2cc([N+](=O)[O-])ccc21)Nc1nc2ccccc2s1,22.7%,7.62 µM,60.8%,33.8 µM,33.8 µM,33.8 µM,56.1%
O=C(Cn1c(=O)oc2ccccc21)Nc1nc2ccc([N+](=O)[O-])cc2s1,12.4%,,45.1%,8.43 µM,33.8 µM,4.21 µM,19.2%
O=C(Cn1c(=O)oc2cc(Cl)ccc21)Nc1ccccc1,15.8%,,28.2%,20.6 µM,82.6 µM,41.3 µM,20.2%
O=C(Cn1c(=O)oc2ccccc21)Nc1cc(C(F)(F)F)ccc1Cl,12.3%,,26.8%,33.7 µM,67.4 µM,16.9 µM,15.4%
O=C(Cn1c(=O)oc2cc(Cl)ccc21)Nc1cc(C(F)(F)F)ccc1Cl,1.61%,,40.1%,15.4 µM,61.7 µM,15.4 µM,12.1%
O=C(Cn1c(=O)oc2cc([N+](=O)[O-])ccc21)Nc1ccccc1,18%,,46.1%,19.9 µM,79.8 µM,9.97 µM,26.4%
O=C(Cn1c(=O)oc2ccccc21)Nc1nc2ccccc2s1,43.5%,,42.1%,9.6 µM,19.2 µM,9.6 µM,59.6%
O=C(Cn1c(=O)oc2ccccc21)Nc1ccccc1,35.1%,,32.4%,23.3 µM,46.6 µM,23.3 µM,39.8%
O=C(Cn1c(=O)oc2ccccc21)Nc1ccc(Cl)c(Cl)c1,,> 25 µM,16.5%,,,,
O=C(Cn1c(=O)oc2cc(Cl)ccc21)Nc1nc2ccc([N+](=O)[O-])cc2s1,12.5%,,48.6%,7.72 µM,30.9 µM,7.72 µM,14.2%
O=C(Cn1c(=O)oc2ccccc21)Nc1ccccn1,20.2%,,26.1%,4.64 µM,46.4 µM,9.28 µM,28.4%
CC[C@@H](CO)NCCN[C@@H](CC)CO [ETHAMBUTOL],,,,,7.64 µM,,
O=C(Cn1c(=O)oc2cc(Cl)ccc21)NCc1cccs1,20.3%,,45.6%,9.64 µM,38.7 µM,9.64 µM,53.6%
O=C(Cn1c(=O)oc2cc(Cl)ccc21)NCc1ccco1,27.8%,,47.5%,20.4 µM,40.8 µM,10.2 µM,50.3%
O=C(Cn1c(=O)oc2cc([N+](=O)[O-])ccc21)NCc1cccs1,36.5%,,35.7%,18.8 µM,18.8 µM,18.8 µM,41%
O=C(Cn1c(=O)oc2ccccc21)NCc1ccco1,32.8%,,30.1%,22.9 µM,22.9 µM,22.9 µM,33.8%
O=C(Cn1c(=O)oc2ccccc21)NCc1ccccn1,37.3%,,42.2%,22.1 µM,88.2 µM,44.1 µM,38.7%
O=C(Cn1c(=O)oc2ccccc21)Nc1ncc([N+](=O)[O-])s1,25%,,48.1%,39 µM,78 µM,19.5 µM,44.6%
CC1COc2c(N3CCN(C)CC3)c(F)cc3c(=O)c(C(=O)O)cn1c23 (centres undefined) [OFLOXACIN],,,,,2.16 µM,,
O=C(Cn1c(=O)oc2cc([N+](=O)[O-])ccc21)Nc1nc2ccc([N+](=O)[O-])cc2s1,14.8%,,51.7%,3.75 µM,15 µM,3.75 µM,39%
O=C(Cn1c(=O)oc2cc([N+](=O)[O-])ccc21)Nc1cc(C(F)(F)F)ccc1Cl,12.8%,,32.2%,15 µM,60.1 µM,30.1 µM,31.6%
NNC(=O)c1ccncc1 [ISONIAZID],,,,,0.72 µM,,
CO[C@H]1/C=C/O[C@@]2(C)Oc3c(C)c(O)c4c(O)c(c(/C=N/N5CCN(C)CC5)c(O)c4c3C2=O)NC(=O)/C(C)=C\C=C\[C@H](C)[C@H](O)[C@@H](C)[C@@H](O)[C@@H](C)[C@H](OC(C)=O)[C@@H]1C [RIFAMPIN],,,,,0.15 µM,,
O=C(Cn1c(=O)oc2ccccc21)Nc1cc(Cl)ccc1Cl,,22.1 µM,19.5%,,,,
O=C(Cn1c(=O)oc2cc([N+](=O)[O-])ccc21)NCc1ccco1,26.8%,,36.9%,39.4 µM,78.8 µM,39.4 µM,60.1%
O=C(Cn1c(=O)oc2ccccc21)Nc1cccc(Cl)c1,,> 25 µM,17%,,,,
O=C(Cn1c(=O)oc2cc([N+](=O)[O-])ccc21)Nc1ccccn1,38.6%,,15.6%,19.9 µM,39.8 µM,9.94 µM,47.3%
O=C(Cn1c(=O)oc2cc(Cl)ccc21)NCc1ccccn1,36.1%,,43.1%,4.91 µM,39.3 µM,4.91 µM,40%
O=C(Cn1c(=O)oc2ccccc21)NCc1cccs1,23.4%,,26.1%,10.8 µM,21.7 µM,5.41 µM,49.1%
O=C(Cn1c(=O)oc2cc(Cl)ccc21)Nc1ccccn1,33%,,51.6%,10.3 µM,82.3 µM,10.3 µM,43.7%

# From ChEMBL document CHEMBL3352380, “Development of benzo[d]oxazol-2(3H)-ones derivatives as novel inhibitors of Mycobacterium tuberculosis InhA” (Bioorg Med Chem, 2014)
